{
  "source": "paper PMC5726523",
  "about": "(Nature chemistry, 2017)",
  "key": {"K35 in transthyretin TTR": {"biological_target": "K35 in transthyretin TTR (Homo sapiens, UniProt P02766)", "assay": "competitive isoTOP-ABPP, TTR K35", "type": "binding", "conditions": "compared with fragments 29 and 30", "in_short": "(§1)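 Human cancer cell proteomes were pretreated with an amine-reactive electrophilic fragment (50–100 μM) or DMSO, then probe 1 (100 μM). Labeled proteins were CuAAC-conjugated to isotopic TEV-cleavable azide-biotin tags (DMSO heavy, fragment light), combined and analysed by isoTOP-ABPP. R = DMSO/fragment MS1 peak ratio of probe-labeled peptides. R ≥ 4 (≥75% loss of enrichment) defines liganding.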"}, "NUDT2 [1]": {"biological_target": "T1, NUDT2 (Homo sapiens, UniProt P50583)", "T1 sequence (P50583 whole entry)": "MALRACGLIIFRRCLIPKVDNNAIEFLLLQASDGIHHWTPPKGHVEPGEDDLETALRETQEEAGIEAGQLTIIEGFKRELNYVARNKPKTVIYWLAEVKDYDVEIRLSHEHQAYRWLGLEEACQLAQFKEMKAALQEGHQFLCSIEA", "assay": "NUDT2 substrate assay", "type": "biochemical", "conditions": "compared with gel-based ABPP IC50 of 2 μM"}, "K89 of NUDT2": {"biological_target": "K89 of NUDT2 (Homo sapiens, UniProt P50583)", "sequence (P50583 whole entry)": "as above", "assay": "competitive isoTOP-ABPP, NUDT2 K89", "type": "binding", "in_short": "as §1"}, "NUDT2 [2]": {"biological_target": "T1, NUDT2", "assay": "gel-based ABPP, blockade of probe labeling of NUDT2", "type": "binding", "conditions": "read-out: apparent IC50, blockade of probe labeling of NUDT2", "in_short": "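Flag-tagged NUDT2 was recombinantly expressed in HEK 293T cells. Samples were treated with test compound, then a lysine-reactive probe, and analysed by gel-based ABPP. Apparent IC50 is from blockade of probe labeling of the liganded lysine.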"}, "K155 of SIN3A [3]": {"biological_target": "T2, K155 of SIN3A (Homo sapiens, UniProt Q96ST3)", "T2 sequence (Q96ST3 1-400)": "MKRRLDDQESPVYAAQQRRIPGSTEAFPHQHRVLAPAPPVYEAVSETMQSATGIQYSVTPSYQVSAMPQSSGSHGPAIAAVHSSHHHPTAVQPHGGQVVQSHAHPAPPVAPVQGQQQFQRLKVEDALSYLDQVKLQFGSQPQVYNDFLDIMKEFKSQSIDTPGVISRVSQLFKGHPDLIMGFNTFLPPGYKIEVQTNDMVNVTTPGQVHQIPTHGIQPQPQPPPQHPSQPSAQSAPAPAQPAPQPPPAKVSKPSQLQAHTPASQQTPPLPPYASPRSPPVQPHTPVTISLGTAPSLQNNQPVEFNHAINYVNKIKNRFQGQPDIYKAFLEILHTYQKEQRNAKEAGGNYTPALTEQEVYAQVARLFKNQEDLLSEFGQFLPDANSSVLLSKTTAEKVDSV", "assay": "gel-based ABPP, blockade of probe labeling of SIN3A", "type": "binding", "conditions": "read-out: apparent IC50, blockade of probe labeling of K155, lysates of HEK293T cells expressing Flag-SIN3A a.a. 1-400"}, "SIN3A-TGIF2 interaction": {"biological_target": "T3, SIN3A-TGIF2 interaction (Homo sapiens, UniProt Q96ST3)", "T3 sequence (Q96ST3 1-400)": "T2 sequence (Q96ST3 1-400)", "assay": "co-immunoprecipitation western blot, Flag-SIN3A / Myc-TGIF2", "type": "biochemical", "conditions": "50 μM, 1 h", "in_short": "(§2)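 Flag-SIN3A (a.a. 1-400, WT or K155 mutants) or Flag-GFP was co-expressed in HEK 293T cells with Myc-TGIF1 or Myc-TGIF2. Lysates were treated with DMSO or test compound (50 μM, 1 h), immunoprecipitated and analysed by anti-Myc western blot. Four biological replicates, mean ± SD. Unpaired Student's t-test, WT + compound vs K155R + compound.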"}, "[4]": {"biological_target": "T4, SIN3A K155R-TGIF1 interaction (Homo sapiens, UniProt Q96ST3, K155R)", "T4 sequence (Q96ST3 1-400 K155R)": "T2 sequence (Q96ST3 1-400) with K155R", "assay": "co-immunoprecipitation western blot, Flag-SIN3A K155R / Myc-TGIF1", "type": "biochemical", "conditions": "50 μM, 1 h", "in_short": "as §2"}, "K155 of SIN3A [5]": {"biological_target": "T5, K155 of SIN3A (Homo sapiens, UniProt Q96ST3)", "T5 sequence (Q96ST3 1-1273)": "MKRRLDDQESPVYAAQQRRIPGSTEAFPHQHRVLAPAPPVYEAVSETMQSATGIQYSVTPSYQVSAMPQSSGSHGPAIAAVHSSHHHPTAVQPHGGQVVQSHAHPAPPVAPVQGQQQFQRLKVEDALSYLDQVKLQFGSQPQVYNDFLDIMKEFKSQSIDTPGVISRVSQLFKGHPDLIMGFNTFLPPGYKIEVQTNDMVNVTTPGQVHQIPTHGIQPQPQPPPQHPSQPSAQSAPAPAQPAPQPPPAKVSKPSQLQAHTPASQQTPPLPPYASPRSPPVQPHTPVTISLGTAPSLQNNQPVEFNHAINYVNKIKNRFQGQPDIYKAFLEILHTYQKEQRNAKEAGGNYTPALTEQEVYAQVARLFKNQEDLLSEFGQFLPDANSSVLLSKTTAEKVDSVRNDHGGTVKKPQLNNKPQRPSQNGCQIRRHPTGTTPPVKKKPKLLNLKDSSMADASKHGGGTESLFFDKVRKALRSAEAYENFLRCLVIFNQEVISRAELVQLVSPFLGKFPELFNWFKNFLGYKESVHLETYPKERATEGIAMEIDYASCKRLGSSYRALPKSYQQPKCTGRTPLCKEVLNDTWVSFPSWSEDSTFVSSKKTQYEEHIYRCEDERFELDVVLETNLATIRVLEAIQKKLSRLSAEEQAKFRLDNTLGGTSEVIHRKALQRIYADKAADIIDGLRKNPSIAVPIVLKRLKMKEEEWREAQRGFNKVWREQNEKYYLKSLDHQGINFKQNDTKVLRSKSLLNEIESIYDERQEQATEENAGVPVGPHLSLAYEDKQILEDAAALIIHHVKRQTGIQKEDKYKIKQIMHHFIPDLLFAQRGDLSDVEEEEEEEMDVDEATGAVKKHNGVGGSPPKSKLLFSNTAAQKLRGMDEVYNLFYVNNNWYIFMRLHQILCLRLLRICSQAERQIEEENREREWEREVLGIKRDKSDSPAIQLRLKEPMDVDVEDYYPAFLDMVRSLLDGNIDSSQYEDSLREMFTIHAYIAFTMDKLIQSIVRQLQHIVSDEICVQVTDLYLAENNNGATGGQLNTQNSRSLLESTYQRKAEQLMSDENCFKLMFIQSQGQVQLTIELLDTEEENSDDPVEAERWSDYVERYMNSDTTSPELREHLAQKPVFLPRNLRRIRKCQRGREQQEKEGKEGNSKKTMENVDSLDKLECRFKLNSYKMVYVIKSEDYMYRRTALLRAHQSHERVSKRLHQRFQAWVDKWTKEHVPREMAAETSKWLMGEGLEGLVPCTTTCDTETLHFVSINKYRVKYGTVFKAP", "assay": "competitive isoTOP-ABPP, SIN3A K155", "type": "binding", "conditions": "50 μM, human cancer cell proteomes", "in_short": "as §1"}, "TGIF1-SIN3A interaction": {"biological_target": "T6, TGIF1-SIN3A interaction (Homo sapiens, UniProt Q96ST3)", "T6 sequence (Q96ST3 1-400)": "T2 sequence (Q96ST3 1-400)", "assay": "SILAC co-immunoprecipitation-MS proteomics, SIN3A-TGIF1", "type": "biochemical", "conditions": "50 μM, 1 h, co-IP MS proteomics", "in_short": "(§3)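 HEK293T cells were metabolically labeled with isotopically differentiated amino acids. Heavy cells were transfected with Flag-SIN3A and light cells with Flag-GFP. Cells were lysed and anti-Flag immunoprecipitated. Heavy and light IPs were combined, trypsin-digested and run on LC-MS/MS. SIN3A interactors were proteins enriched >five-fold over GFP. Paired comparisons were WT vs K155W-SIN3A, and DMSO vs test compound (50 μM, 1 h) on WT.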"}, "TGIF2-SIN3A interaction": {"biological_target": "T7, TGIF2-SIN3A interaction (Homo sapiens, UniProt Q96ST3)", "T7 sequence (Q96ST3 1-400)": "T2 sequence (Q96ST3 1-400)", "assay": "SILAC co-immunoprecipitation-MS proteomics, SIN3A-TGIF2", "type": "biochemical", "conditions": "50 μM, 1 h, co-IP MS proteomics", "in_short": "as §3"}, "SIN3A-TGIF1 interaction": {"biological_target": "T8, SIN3A-TGIF1 interaction (Homo sapiens, UniProt Q96ST3)", "T8 sequence (Q96ST3 1-400)": "T2 sequence (Q96ST3 1-400)", "assay": "co-immunoprecipitation western blot, Flag-SIN3A / Myc-TGIF1", "type": "biochemical", "conditions": "50 μM, 1 h, anti-Myc blotting", "in_short": "as §2"}},
  "note": "Where a chain is given by its changes, count along the chain named.",
  "data": [
    {"smiles": "O=C(Oc1ccc([N+](=O)[O-])cc1[N+](=O)[O-])c1cc(C(F)(F)F)cc(C(F)(F)F)c1", "note": "[fragment 31]", "values": [
      {"measurement": "targeting of K35 of TTR", "setting": "K35 in transthyretin TTR", "result": "preferentially targeted"}
    ]},
    {"smiles": "COC(=O)NC(=NC(=O)OCC1c2ccccc2-c2ccccc21)n1cccn1", "note": "[fragment 49]", "values": [
      {"measurement": "IC50, inhibition of NUDT2 activity", "setting": "NUDT2 [1]", "result": "equivalent IC50 value"},
      {"measurement": "reactivity with K89 of NUDT2", "setting": "K89 of NUDT2", "result": "preferentially reacting"},
      {"measurement": "IC50", "setting": "NUDT2 [2]", "result": 2, "unit": "µM"}
    ]},
    {"smiles": "O=C(Oc1c(F)c(F)c(F)c(F)c1F)c1cc(C(F)(F)F)cc(C(F)(F)F)c1", "note": "[fragment 21]", "values": [
      {"measurement": "IC50", "setting": "K155 of SIN3A [3]", "result": 5, "unit": "µM"},
      {"measurement": "effect on co-immunoprecipitation of TGIF2 with SIN3A", "setting": "SIN3A-TGIF2 interaction", "result": "partial blockade"},
      {"measurement": "effect on SIN3A-TGIF1 interaction with K155R mutant", "setting": "[4]", "result": "conferred resistance"},
      {"measurement": "R value (DMSO/fragment) for tryptic peptide containing K155", "setting": "K155 of SIN3A [5]", "result": 20},
      {"measurement": "blockade of probe 1 labeling of K155", "setting": "K155 of SIN3A [5]", "result": "> 95", "unit": "%"},
      {"measurement": "effect on TGIF1-SIN3A interaction", "setting": "TGIF1-SIN3A interaction", "result": "strongly blocked"},
      {"measurement": "effect on TGIF2-SIN3A interaction", "setting": "TGIF2-SIN3A interaction", "result": "marginal effect"},
      {"measurement": "effect on co-immunoprecipitation of TGIF1 with SIN3A", "setting": "SIN3A-TGIF1 interaction", "result": "blocked"}
    ]}
  ]
}
